Active and inactive are the calls of the source. The rule behind the calls is not given here.
Experiments:
Type in all cases: cell-based
[1] = Activation of FKBP12-rapamycin binding domain I2021T M2058V G2061D K2066R K2090R S2091L stop codon mutant in african green monkey COS1 cells after 16 hrs assessed as induction of secreted alkaline phosphatase expression assay; settings: COS-1, 16 h
Outline: (§1)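 COS-1 cells co-transfected by electroporation with Gal4BD-FKBP (pBJ5-GF3E), VP16AD-FRB (pBJ5-FRBVE, wild-type or mutant FRB) and SeAP reporter (pG5IL2SX). Cells treated in quadruplicate for 16 h with iRap (0.5-500 nM) or rapamycin (0.05-50 nM). SeAP read as fluorescence from methylumbelliferylphosphate substrate. EC50 derived from curve fits of mean (±SEM).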

[2] = Activation of FKBP12-rapamycin binding domain R2110 mutant in african green monkey COS1 cells after 16 hrs assessed as induction of secreted alkaline phosphatase expression assay; settings: COS-1, 16 h; outline: as §1
[3] = Activation of FKBP12-rapamycin binding domain I2021V stop codon mutant in african green monkey COS1 cells after 16 hrs assessed as induction of secreted alkaline phosphatase expression assay; settings: COS-1, 16 h; outline: as §1
[4] = Activation of FKBP12-rapamycin binding domain I2021T A2100V stop codon mutant in african green monkey COS1 cells after 16 hrs assessed as induction of secreted alkaline phosphatase expression assay; settings: COS-1, 16 h; outline: as §1
NIH3T3 [5] = experiment: Effect on stability of FKBP12-rapamycin binding domain T2068S E2080G stop codon mutant expressed in mouse NIH3T3 cells assessed as increase in yellow fluorescent protein fluorescence level at 1 uM after 24 hrs by flow cytometry
Outline: (§2)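 FRB (mTOR residues 2015-2114, wild-type or mutant) fused to N-terminus of YFP in pBMN. NIH3T3 cells stably transduced with retrovirus from ΦNX cells; 293T cells transiently transfected (wild-type only). Cells mock-treated or given 1 μM iRap for 24 h, then trypsinized, PBS-washed and analysed by flow cytometry (10,000 events). Mean fluorescence intensity, triplicate.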

NIH3T3 [6] = experiment: Effect on stability of FKBP12-rapamycin binding domain N2043S stop codon mutant expressed in mouse NIH3T3 cells assessed as increase in yellow fluorescent protein fluorescence level at 1 uM after 24 hrs by flow cytometry; outline: as §2
NIH3T3 [7] = experiment: Effect on stability of wild-type FKBP12-rapamycin binding domain protein expressed in mouse NIH3T3 cells assessed as increase in yellow fluorescent protein fluorescence level at 10 nM after 24 hrs by flow cytometry
Outline: (§3)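 NIH3T3 cells stably transduced with wtFRB-YFP, treated with iRap (10 nM to 10 μM). YFP fluorescence monitored by flow cytometry over 24 h, 10,000 events per sample. Mean fluorescence intensity expressed relative to the overall highest value; duplicate.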

NIH3T3 [8] = experiment: Effect on stability of FKBP12-rapamycin binding domain H2024R stop codon mutant expressed in mouse NIH3T3 cells assessed as increase in yellow fluorescent protein fluorescence level at 1 uM after 24 hrs by flow cytometry; outline: as §2
[9] = Activation of FKBP12-rapamycin binding domain I2021T E2029G L2037S stop codon mutant in african green monkey COS1 cells after 16 hrs assessed as induction of secreted alkaline phosphatase expression assay; settings: COS-1, 16 h; outline: as §1
[10] = Activation of wild-type FKBP12-rapamycin binding domain protein in african green monkey COS1 cells after 16 hrs assessed as induction of secreted alkaline phosphatase expression assay; settings: COS-1, 16 h; outline: as §1
NIH3T3 [11] = experiment: Effect on stability of wild-type FKBP12-rapamycin binding domain protein expressed in mouse NIH3T3 cells assessed as increase in yellow fluorescent protein fluorescence level at 10 uM after 24 hrs by flow cytometry; outline: as §3
[12] = Activation of FKBP12-rapamycin binding domain M2026V E2049G stop codon mutant in african green monkey COS1 cells after 16 hrs assessed as induction of secreted alkaline phosphatase expression assay; settings: COS-1, 16 h; outline: as §1
[13] = Activation of FKBP12-rapamycin binding domain E2067G stop codon mutant in african green monkey COS1 cells after 16 hrs assessed as induction of secreted alkaline phosphatase expression assay; settings: COS-1, 16 h; outline: as §1
293T = experiment: Effect on stability of wild-type FKBP12-rapamycin binding domain protein expressed in human 293T cells assessed as increase in yellow fluorescent protein fluorescence level at 1 uM after 24 hrs by flow cytometry; outline: as §2
NIH3T3 [14] = experiment: Effect on stability of wild-type FKBP12-rapamycin binding domain protein expressed in mouse NIH3T3 cells assessed as increase in yellow fluorescent protein fluorescence level at 100 nM after 24 hrs by flow cytometry; outline: as §3
[15] = Activation of FKBP12-rapamycin binding domain stop codon>Leu mutant in african green monkey COS1 cells after 16 hrs assessed as induction of secreted alkaline phosphatase expression assay; settings: COS-1, 16 h; outline: as §1
[16] = Activation of FKBP12-rapamycin binding domain I2021T W2023R K2045L S2112P stop codon mutant in african green monkey COS1 cells after 16 hrs assessed as induction of secreted alkaline phosphatase expression assay; settings: COS-1, 16 h; outline: as §1
[17] = Activation of FKBP12-rapamycin binding domain S2069P stop codon mutant in african green monkey COS1 cells after 16 hrs assessed as induction of secreted alkaline phosphatase expression assay; settings: COS-1, 16 h; outline: as §1
[18] = Activation of FKBP12-rapamycin binding domain T2064I Y2074H K2090R stop codon mutant in african green monkey COS1 cells after 16 hrs assessed as induction of secreted alkaline phosphatase expression assay; settings: COS-1, 16 h; outline: as §1
NIH3T3 [19] = experiment: Effect on stability of FKBP12-rapamycin binding domain K2066R D2077G stop codon mutant expressed in mouse NIH3T3 cells assessed as increase in yellow fluorescent protein fluorescence level at 1 uM after 24 hrs by flow cytometry; outline: as §2
[20] = Activation of FKBP12-rapamycin binding domain S2069P M2079I stop codon mutant in african green monkey COS1 cells after 16 hrs assessed as induction of secreted alkaline phosphatase expression assay; settings: COS-1, 16 h; outline: as §1
[21] = Activation of FKBP12-rapamycin binding domain mutant in african green monkey COS1 cells after 16 hrs assessed as induction of secreted alkaline phosphatase expression assay; settings: COS-1, 16 h; outline: as §1
[22] = Activation of FKBP12-rapamycin binding domain K2066R D2077G stop codon mutant in african green monkey COS1 cells after 16 hrs assessed as induction of secreted alkaline phosphatase expression assay; settings: COS-1, 16 h; outline: as §1
[23] = Activation of FKBP12-rapamycin binding domain C2085R stop codon mutant in african green monkey COS1 cells after 16 hrs assessed as induction of secreted alkaline phosphatase expression assay; settings: COS-1, 16 h; outline: as §1
[24] = Activation of FKBP12-rapamycin binding domain H2024R stop codon mutant protein in african green monkey COS1 cells after 16 hrs assessed as induction of secreted alkaline phosphatase expression assay; settings: COS-1, 16 h; outline: as §1
[25] = Activation of FKBP12-rapamycin binding domain I2021T K2045E E2049G M2057T E2083K stop codon mutant in african green monkey COS1 cells after 16 hrs assessed as induction of secreted alkaline phosphatase expression assay; settings: COS-1, 16 h; outline: as §1
NIH3T3 [26] = experiment: Effect on stability of wild-type FKBP12-rapamycin binding domain protein expressed in mouse NIH3T3 cells assessed as increase in yellow fluorescent protein fluorescence level at 1 uM after 24 hrs by flow cytometry; outline: as §2
[27] = Activation of FKBP12-rapamycin binding domain N2043S stop codon mutant in african green monkey COS1 cells after 16 hrs assessed as induction of secreted alkaline phosphatase expression assay; settings: COS-1, 16 h; outline: as §1
[28] = Activation of FKBP12-rapamycin binding domain T2068S E2080G stop codon mutant in african green monkey COS1 cells after 16 hrs assessed as induction of secreted alkaline phosphatase expression assay; settings: COS-1, 16 h; outline: as §1
[29] = Activation of FKBP12-rapamycin binding domain A2020V I2021T D2096G stop codon mutant in african green monkey COS1 cells after 16 hrs assessed as induction of secreted alkaline phosphatase expression assay; settings: COS-1, 16 h; outline: as §1
[30] = Activation of FKBP12-rapamycin binding domain I2017V E2033G stop codon mutant in african green monkey COS1 cells after 16 hrs assessed as induction of secreted alkaline phosphatase expression assay; settings: COS-1, 16 h; outline: as §1

EC50 [1]: 0.1 µM
EC50 [2]: 0.25 µM
EC50 [3]: 0.0281 µM
EC50 [4]: 0.0674 µM
EC50 [9]: 0.0888 µM
EC50 [10]: 0.0205 µM
EC50 [12]: 0.039 µM
EC50 [13]: 0.0451 µM
EC50 [15]: 0.026 µM
EC50 [16]: 0.0314 µM
EC50 [17]: 0.0427 µM
EC50 [18]: 0.0221 µM
EC50 [20]: 0.0391 µM
EC50 [21]: 0.0326 µM
EC50 [22]: 0.0204 µM
EC50 [23]: 0.0334 µM
EC50 [24]: 0.0144 µM
EC50 [25]: 0.0297 µM
EC50 [27]: 0.0249 µM
EC50 [28]: 0.0193 µM
EC50 [29]: 0.0417 µM
EC50 [30]: 0.023 µM
SMILES: CO[C@@H]1C[C@H](C[C@@H](C)[C@@H]2CC(=O)[C@H](C)/C=C(\C)[C@@H](O)[C@@H](OC)C(=O)[C@H](C)C[C@H](C)/C=C/C=C/C=C(\C)[C@@H](c3[nH]c4ccccc4c3C)C[C@@H]3CC[C@@H](C)[C@@](O)(O3)C(=O)C(=O)N3CCCC[C@H]3C(=O)O2)CC[C@H]1O
Activity (NIH3T3 [5]): 5
Activity (NIH3T3 [6]): 8
Activity (NIH3T3 [7]): Active
Activity (NIH3T3 [8]): 4
Activity (NIH3T3 [11]): Active
Activity (293T): Active
Activity (NIH3T3 [14]): Active
Activity (NIH3T3 [19]): 7
Activity (NIH3T3 [26]): 10

From ChEMBL document CHEMBL1156445, “The rapamycin-binding domain of the protein kinase mammalian target of rapamycin is a destabilizing domain” (J Biol Chem, 2007)
